Results gathered from unrelated publications.
Lines come from different studies, so protocols differ.
Target: Mitogen-activated protein kinase kinase kinase kinase 4 (MAP4K4, Homo sapiens, UniProt O95819)

SMILES	test	conditions	quantity	result
C=CC(=O)N1CCC[C@@H](n2nc(-c3ccc(Oc4ccccc4)cc3)c3c(N)ncnc32)C1	enzyme activity, inhibitor	1 µM	inhibition	4%
C[C@H]1CC[C@H](n2c3cnccc3c3cnc(Nc4ccc5c(n4)CCN(C(=O)CO)C5)nc32)CC1	binding, competition with immobilised ligand	1 µM	remaining binding	100%
CC(C)S(=O)(=O)c1ccc2nccc(Nc3ccc4sc(C5CCCC5)nc4c3)c2c1	enzyme activity, inhibitor	1 µM	activity vs control	110%
CCCCC(=O)Nc1ccc(-c2ccc3ncn(CCC)c(=O)c3c2)cn1	binding, competition with immobilised ligand	0.5 µM	remaining binding	100%
Cc1cc(O)c(-c2ccc([C@@H](C)CN(C)C)cc2)c2c1[nH]c(=O)c1sccc12	enzyme activity, inhibitor	0.1 µM	inhibition	-4%
COc1ccc2oc(-c3ccc4nc(N)oc4c3)c/c(=N\c3ccccc3NC(=O)CCN)c2c1	binding	1 µM	remaining binding	96%
C#Cc1cc(-c2cc(Nc3nc(N[C@@H](C)c4ccc(F)cn4)ncc3Cl)n[nH]2)ccc1C=O	enzyme activity, inhibitor	0.2 µM	inhibition	11.9%
C1=C/COCc2cc(ccc2OCCN2CCCC2)Nc2nccc(n2)-c2cccc(c2)COC/1	binding	0.1 µM	remaining binding	55%
C=CC(=O)N1CCC([C@@H]2CCNc3c(C(N)=O)c(-c4ccc(Oc5ccccc5)cc4)nn32)CC1	enzyme activity, inhibitor	1 µM	inhibition	23%
COc1ccc2[nH]c3c4[nH]c5ccc(OC)cc5c4c4c(c3c2c1)C(=O)NC4=O	binding, competition with immobilised ligand	1 µM	remaining binding	2.7%
